Source: PubChem BioAssay
The list is not random: actives were taken first. Their share in the collection is about 2.7%.
PRMT1 FP inh: inhibitors of human PRMT1 | Q99873 | recombinant PRMT1, activity-based probe fluorescence polarization | inhibition, % at 2.79 µM | 370,000 tested, 1.3% active;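 active = inhibition above about 21% made by adding two undisclosed values, limit read from the data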
TCR-CD3 inh: blocks the human TCR-CD3 interaction | TAMRA-labeled TCR probe fluorescence, biochemical | inhibition, % at 9.4 µM | 360,000 tested, 0.37% active | AID 651800; in the data active = inhibition above about 19%;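 also: recombinant mutant TCR 2C K166C tagged with TAMRA read by polarization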
SIAE primary: human SIAE inhibition, primary screen; SIAE FP-Rh probe binding, fluorescence polarization; 370,000 tested, 0.69% active; Q9HAT2; AID 1053197; inhibition, % at 9.66 µM;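 active = inhibition above a cutoff: mean of compounds within the control limits plus 3 SD of those, cut at about 17% in these data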
mABHD4 FP: inhibits mouse alpha/beta hydrolase domain 4; Q8VD66; purified mABHD4, FP-Rh probe fluorescence polarization; inhibition, % at 8.92 µM; 370,000 tested, 0.54% active;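 active = inhibition exceeding the mean over every tested compound plus 3 SD, cut at about 30% in these data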
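Assay system: mABHD4 protein; medium: HEPES pH 7.0, NaCl, Pluronic buffer; dosing: 8.92 µM, single dose; schedule: 45 min + 60 min at 25 °C; signal: FP readout, ex 525 nm / em 598 nm; read-out: normalized percent inhibition of probe labeling; repeats: single replicate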
HTRA1 inhibitor: blocks human HTRA1 serine peptidase; recombinant HTRA1, FP-rhodamine activity-based probe, fluorescence polarization; inhibition, % at 5.96 µM; 340,000 tested, 0.5% active; in the data active = inhibition above about 36%
Target sequence (Q92743 whole entry, looked up): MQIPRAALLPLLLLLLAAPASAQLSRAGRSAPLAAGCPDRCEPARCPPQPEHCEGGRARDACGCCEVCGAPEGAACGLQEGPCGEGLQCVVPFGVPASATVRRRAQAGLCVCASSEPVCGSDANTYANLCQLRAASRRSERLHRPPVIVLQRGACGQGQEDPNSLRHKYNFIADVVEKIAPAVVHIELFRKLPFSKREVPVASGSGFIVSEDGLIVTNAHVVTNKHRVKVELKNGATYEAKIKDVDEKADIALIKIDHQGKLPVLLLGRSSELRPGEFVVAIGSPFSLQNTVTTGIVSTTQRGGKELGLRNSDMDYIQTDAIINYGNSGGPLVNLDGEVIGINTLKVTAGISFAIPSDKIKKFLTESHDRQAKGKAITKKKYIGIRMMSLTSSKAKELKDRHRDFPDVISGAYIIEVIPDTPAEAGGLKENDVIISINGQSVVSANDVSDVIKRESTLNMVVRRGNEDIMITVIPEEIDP
ABHD4 confirm: ABHD4 (mouse) inhibition, FP confirmation | shares compounds with mABHD4 FP | 1,800 tested, 55% active | inhibition, % at 8.92 µM | AID 720658 | purified mABHD4, FP-Rh probe fluorescence polarization;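 active = mean inhibition across replicates above the hit cutoff set in the primary screen, cut at about 30% in these data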
Of the large screens only hits and unclear results are named; the others gave an inactive call (follow-up assays come after a bar, where shown); ! = a repeat was not active.

C1=CC2c3ccccc3NC(c3ccncc3)C2C1 (stereo not given)	PRMT1 FP inh 23, mABHD4 FP 50 | ABHD4 confirm 64
COc1cccc(C2CC(c3ccc(NS(C)(=O)=O)cc3)=NN2C(=O)c2ccccc2)c1OC (stereo not given)	mABHD4 FP 44 | ABHD4 confirm 55
Cc1csc(NC(=O)c2cc(C)nc3ccccc23)n1	none
CC(CCc1ccc(O)cc1)NCCc1ccc(O)c(O)c1 (stereo not given)	mABHD4 FP 33 | ABHD4 confirm inactive
O=C(COC(=O)c1cc(S(=O)(=O)N2CCCC2)ccc1O)Nc1ccc(SC(F)F)cc1	mABHD4 FP 31.2 | ABHD4 confirm inactive
COc1cccc2sc(NN)nc12	mABHD4 FP 91.7 | ABHD4 confirm 43.6
COc1ccc2c(c1)c1ccc3c(c1n2C)C(=O)C=CC3=O	mABHD4 FP 67 | ABHD4 confirm 68
CCOc1ccc(NC2=CC(=O)C(=O)c3ccccc32)cc1	mABHD4 FP 32 | ABHD4 confirm inactive
CCOc1cc(/C=C2\N=C(SCC)SC2=O)cc([N+](=O)[O-])c1OC(C)=O	mABHD4 FP 42 | ABHD4 confirm 83
COc1ccc2ccccc2c1/C=N/NC(=O)c1ccc(C)nc1	none
Cc1cccc(S(=O)(=O)NC(=O)C2(C)CCN2C(=O)c2ccccc2)c1 (stereo not given)	none (no result: HTRA1 inhibitor)
O=[N+]([O-])c1ccccc1C(=Nc1ccccc1)c1c(O)cc(O)cc1O	mABHD4 FP 30 | ABHD4 confirm inactive
CC(=O)N1CCN(c2ccc(NCc3ccc(C)s3)cc2)CC1	none
O=C(CC(c1ccccc1)c1ccccc1)Nc1ccc(O)cc1	none
Cc1ccc(Nc2nc(-c3ccc(O)c(O)c3)cs2)nc1	mABHD4 FP 42 (no result: HTRA1 inhibitor) | ABHD4 confirm 53
CCc1ccc(N2CC(C(=O)OCc3csc(CC(=O)Nc4ccccc4C)n3)CC2=O)cc1 (stereo not given)	none
O=C(NCSc1ccnc(SCNC(=O)c2ccccc2)n1)c1ccccc1	none
CCOc1cc(-c2ccccc2)nc2c1CN(S(=O)(=O)c1ccc(C)cc1)C(c1cccc(Cl)c1)C2 (stereo not given)	none (no result: HTRA1 inhibitor)
CC(C)(O)c1[nH]c2cc(F)ccc2c1C(C)(C)O	none
C=CCN1C(=O)[C@]2(OCCC=C[C@H]2C)c2cc(OC)ccc21	none (no result: HTRA1 inhibitor)
CN(C)CCOC(=O)COc1ccc(Cl)cc1	mABHD4 FP 62 | ABHD4 confirm inactive
c1csc(CNc2nc(NCC3CCCCC3)c3sccc3n2)c1	none (no result: HTRA1 inhibitor)
COC(=O)C1=C(C)N(Cc2ccc(C(F)(F)F)cc2)C(=NCc2ccccc2)NC1c1ccc(C(F)(F)F)cc1 (stereo not given)	mABHD4 FP 30.9 (no result: HTRA1 inhibitor) | ABHD4 confirm 39.5
COc1ccc(C(=O)Oc2cc(OC)cc(OC)c2C(C)=O)cc1	mABHD4 FP 38 | ABHD4 confirm 41
O=C(N[C@H](C(=O)N1CCC[C@H]1C(=O)NC1CCCC1)C1CCCCC1)c1ccco1	none (no result: HTRA1 inhibitor)
FC(F)(F)c1ccc(Cl)c(-n2c(-c3ccco3)n[nH]c2=S)c1	none
Cc1ccc(Nc2nc(-c3ccc(F)cc3)cs2)nc1	none
Cn1c(-c2ccsc2)c(-c2cccs2)c2cc(-c3ccc4[nH]ccc4c3)ccc21	none
CCCCCC(=O)NNC(=S)NC(=O)c1cccc([N+](=O)[O-])c1	none
COC(=O)C1CCCN(C(=O)C2CCN(S(=O)(=O)c3cccs3)CC2)C1 (stereo not given)	none (no result: TCR-CD3 inh, HTRA1 inhibitor)
CCC1(c2ccc(F)cc2)NC(=O)N(CC(=O)Nc2cccnc2Cl)C1=O (stereo not given)	none
CCc1ccc(Nc2n[n+](-c3ccccc3)c(-c3c(Cl)cccc3Cl)s2)cc1	mABHD4 FP 42 | ABHD4 confirm 47
CCCC(=O)N1CCN(c2ccc([N+](=O)[O-])cc2Cl)CC1	none
COc1cccc(-n2nnc3c(=O)n(CC(=O)Nc4ccccc4C)cnc32)c1	none
COc1ccc(-n2nc3c(=O)[nH][nH]c3cc2=O)cc1	mABHD4 FP 32 | ABHD4 confirm 42
